CHOP inh: inhibitors of CHOP induction in ER stress response; CHO-K1 CHOP-promoter luciferase, tunicamycin-induced, 15-18 h; inhibition, % at 10 µM; 3.8% of 220,000 active; AID 2732;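 active means compounds that reduced the stress-induced luciferase reporter signal by more than about 70% of percent inhibition, limit read from the data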
Beta2AR agonist: agonists of human beta-2 adrenergic receptor inducing internalization | AID 504454 | Am2.2-beta2AR cells, FAP receptor internalization, flow cytometry | response, % (test concentration not listed) | P07550 | 0.43% of 340,000 active;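 active means response above a set limit, near 3 SD of response in nonfluorescent compounds, cut at about 42% in these data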
VLA-4 inh: inhibition in a human VLA-4 binding assay; AID 2557; 0.2% of 330,000 active; inhibition, % (about 7 µM as worked out from the volumes in the protocol); P13612; VLA-4 expressing cells, ligand binding flow cytometry; in the data active means inhibition above about 50%
Target sequence (P13612 whole entry, looked up): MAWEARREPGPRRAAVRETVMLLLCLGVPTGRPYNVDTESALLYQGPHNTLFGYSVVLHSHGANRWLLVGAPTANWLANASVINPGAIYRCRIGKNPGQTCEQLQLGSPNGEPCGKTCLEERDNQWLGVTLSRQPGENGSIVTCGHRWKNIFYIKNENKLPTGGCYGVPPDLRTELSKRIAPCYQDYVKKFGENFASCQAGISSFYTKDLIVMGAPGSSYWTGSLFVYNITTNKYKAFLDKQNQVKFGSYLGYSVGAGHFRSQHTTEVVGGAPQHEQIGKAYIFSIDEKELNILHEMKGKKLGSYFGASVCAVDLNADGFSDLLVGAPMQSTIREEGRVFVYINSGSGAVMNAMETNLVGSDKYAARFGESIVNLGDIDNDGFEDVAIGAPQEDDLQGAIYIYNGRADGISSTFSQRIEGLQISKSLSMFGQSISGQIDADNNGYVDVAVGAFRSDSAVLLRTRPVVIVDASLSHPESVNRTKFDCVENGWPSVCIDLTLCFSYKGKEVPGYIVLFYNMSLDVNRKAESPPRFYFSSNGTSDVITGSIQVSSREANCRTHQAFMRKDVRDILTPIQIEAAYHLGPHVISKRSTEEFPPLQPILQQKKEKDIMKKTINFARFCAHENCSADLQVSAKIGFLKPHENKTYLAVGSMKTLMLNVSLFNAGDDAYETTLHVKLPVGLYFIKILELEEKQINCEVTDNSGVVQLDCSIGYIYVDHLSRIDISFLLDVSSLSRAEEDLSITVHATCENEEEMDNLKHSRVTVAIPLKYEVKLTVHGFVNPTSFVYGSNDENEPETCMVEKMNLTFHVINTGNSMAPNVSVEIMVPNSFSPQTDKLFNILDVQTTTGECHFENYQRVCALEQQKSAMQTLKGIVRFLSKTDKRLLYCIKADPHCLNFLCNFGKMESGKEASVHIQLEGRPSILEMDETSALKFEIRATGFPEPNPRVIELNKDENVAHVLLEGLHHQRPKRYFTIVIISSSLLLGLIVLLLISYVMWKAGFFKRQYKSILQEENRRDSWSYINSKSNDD
UPR XBP1 act: adaptive UPR (XBP1) activation; CHO-XBP1 luciferase reporter, IRE1-XBP1 UPR activation, luminescence; percent of tunicamycin response, DMSO as zero; activation, % at 20 µM; 0.33% of 330,000 active; AID 463104;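 active means versus positive control, 20 µM dose yields 30% or more activation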
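Material – CHO cell line with stable XBP1 luciferase reporter · Buffer or medium – F12 plus 10% FBS · Compound – single point, 20 µM final compound, 1% DMSO · Schedule – 16-18 h cell attachment at 37 °C, then 6 h compound exposure · Signal – Steady-Glo luminescence read · Benchmarks – high control tunicamycin 10 µg/mL final, low control DMSO vehicle only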
CHOP UPR activ: apoptotic UPR (CHOP) activation; CHO-CHOP luciferase reporter, luminescence; percent of tunicamycin response over DMSO baseline; activation, % at 10 µM; 0.34% of 330,000 active; AID 449763;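 active means at 10 µM dose, activation of 40% or more, normalized to positive control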
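Test system: CHO-CHOP cells, stable luciferase reporter of PERK-eIF2a-CHOP signalling | Quantity: 500 CHO-CHOP cells per well | Buffer or medium: F12 plus 10% serum | Compound dosing: 10 µM single point, 0.5% DMSO | Schedule: 6 h compound treatment, 37 °C | Signal: Luciferase luminescence | Control set: Tunicamycin high control, DMSO low control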
VLA-4 allo CP: confirmation of allosteric modulators of human VLA-4 integrin; shares compounds with VLA-4 inh; U937 cells, HUTS-21 LIBS mAb binding, flow cytometry; LDV ligand present at threefold Kd; inhibition, % at 6.7 µM; AID 2813; 2% of 1,300 active; in the data active means inhibition above about 40%
CHOP inh conf: confirmation of CHOP induction inhibitors; 45% of 2,100 active; shares compounds with CHOP inh; AID 504437; inhibition, % at 10 µM; CHO-CHOP promoter luciferase reporter, tunicamycin-induced, luminescence;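 active means mean of three repeat readings of reporter signal inhibition above a set limit, cut at about 70% in these data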
UPR CHOP confirm: confirmation of apoptotic unfolded protein response (CHOP) activators. shares compounds with CHOP UPR activ. CHO-CHOP cells, CHOP-luciferase reporter luminescence; percent of tunicamycin response, DMSO as zero. activation, % at 10 µM. 64% of 1,000 active. AID 463112; in the data active means activation above about 33%
B2AR ag CP1: activates human beta-2 adrenergic receptor | 25% of 1,100 active | shares compounds with Beta2AR agonist | percent response (surface receptor), % at 10 µM | Am2.2-beta2AR cells, FAP surface receptor, flow cytometry; hits give low values;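 active means surface receptor percent response at or below 58%, roughly 3 SD from nonfluorescent compounds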
B2AR FAP counter: flagged in Am2.2 fluorescence counterscreen for beta-2AR agonists | shares compounds with Beta2AR agonist | Am2.2 cells, FAP fluorogen flow cytometry; hits give low values | calls only at 10 µM | 1,100 tested, under 10 active | AID 588765;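 active means percent response below a set limit in fluorescence channel 1 and below 50% in channel 8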
Numbers stand for hits; 0 = inactive; - = no result shown; ! = not active in a repeat. Only a selection was taken, and hits are over-represented in it overall.

SMILES	CHOP inh	Beta2AR agonist	VLA-4 inh	UPR XBP1 act	CHOP UPR activ	VLA-4 allo CP	others
CCN1C(=O)C(=Cc2cc(C)n(C3CC3)c2C)C(=O)N(CC)C1=S	0	0	0	0	0	-
CCOC(=O)c1c(-n2c(C)cc(C=C3C(=O)NC(=O)NC3=O)c2C)sc2c1CCCC2	96.2	0	0	0	0	-	CHOP inh conf=0
N[C@@H](Cn1cc(I)c(=O)[nH]c1=O)C(=O)O	0	-	-	-	-	-
c1ccc2sc(C3(N4CCCCC4)CCCCC3)cc2c1	0	-	-	-	-	-
Cc1cc(OCC(=O)NCc2ccc(S(N)(=O)=O)cc2)c2c3c(c(=O)oc2c1)CCC3	-	0	53.1	0	0	0
COC(=O)[C@@H]1[C@@H](C(=O)OC)C2(c3ccccc3-c3ccccc32)N(c2ccc(Cl)cc2)N1C#N	109.0	0	57.8	0	0	0	CHOP inh conf=124.3
CCCCCCn1c(=O)c(C(=O)Nc2cnccn2)c(O)c2ccccc21	96.3	0	0	0	0	-	CHOP inh conf=119.9
N#CC(=Cc1ccc(O)c(O)c1)C(N)=S	0	-	-	-	-	-
Cc1ccc(-c2cc(-c3ccc(C)cc3)[n+](-c3ccccc3)c(-c3ccc(C)cc3)c2)cc1	-	44.0	53.7	0	54.7	0	UPR CHOP confirm=69.0
COC(=O)C[C@]1(C(=O)OC)CN(C#N)N(c2ccc(Cl)cc2)C12c1ccccc1-c1ccccc12	-	0	56.6	0	0	0	CHOP inh conf=129.4
CCCCOP(=O)(CN1CCOCC1)OCCCC	0	0	90.9	0	0	0
CCN1C(=O)C(=Cc2ccc(C)s2)C(=O)N(CC)C1=S	106.0	0	0	0	0	-	CHOP inh conf=0
CN[C@H]1C[C@H]2O[C@@](C)([C@H]1OC)n1c3ccccc3c3c4c(c5c6ccccc6n2c5c31)C(=O)NC4	107.9	-	0	0	0	-	CHOP inh conf=121.1
O=C(Cn1cc(C(=O)c2ccccc2F)c2ccccc21)NCc1ccco1	0	0	0	0	0	-
CCOc1ccccc1N=C1SCCCN1C	0	0	0	0	0	-
COc1ccc(CCn2c(O)c(C=Nc3ccc(NC(C)=O)cc3)c(=O)[nH]c2=O)cc1OC	0	0	0	0	0	-
CCCCn1c(N)c(C(=O)NCCN2CCOCC2)c2nc3ccccc3nc21	0	0	0	0	0	-
COc1ccc(CC2c3cc(OC)c(OC)cc3CCN2C)cc1OC (centres undefined)	0	0	0	0	0	-
Nc1ncc2[nH]cnc2n1	-	0	52.6!	0	0	0
Ic1ccccc1CNC1C2CCN(CC2)C1C(c1ccccc1)c1ccccc1 (centres undefined)	0	-	-	-	-	-
CC(=O)OC1C=CC2[C@H]3Cc4ccc(O)c5c4[C@@]2(CCN3C)C1O5 (some centres undefined)	-	0	0	0	0	-
Clc1ccc(N2CC3CCC(C2)N3)nn1	0	-	-	-	-	-
COCCNC(=O)Cn1cc(C(=O)c2ccccc2F)c2ccccc21	-	0	0	0	0	0
Cc1nnc2n1-c1ccc(Cl)cc1C(c1ccccc1)=NC2	0	-	-	-	-	-
NCCc1ccc(OCc2ccccc2)c(OCc2ccccc2)c1	-	43.4	73.6	0	0	0	B2AR ag CP1=0;B2AR FAP counter=0

Screening data (PubChem BioAssay)
